# Data published in ChEMBL document CHEMBL4715795, “Urolinin: The First Linear Peptidic Urotensin-II Receptor Agonist” (J Med Chem, 2016).
# Peptide text beside a SMILES is read from it.
# Columns and labels:
# [1] = target: T1, Urotensin-2 receptor (Homo sapiens) (UniProt Q9UKP6); assay: Agonist activity at human U-IIR expressed in HEK293-A cells at 500 nM by Fluo4-AM dye based intracellular calcium mobilization assay relative to control; type: functional, cell-based; conditions: filed as agonist
# T1 sequence (whole entry): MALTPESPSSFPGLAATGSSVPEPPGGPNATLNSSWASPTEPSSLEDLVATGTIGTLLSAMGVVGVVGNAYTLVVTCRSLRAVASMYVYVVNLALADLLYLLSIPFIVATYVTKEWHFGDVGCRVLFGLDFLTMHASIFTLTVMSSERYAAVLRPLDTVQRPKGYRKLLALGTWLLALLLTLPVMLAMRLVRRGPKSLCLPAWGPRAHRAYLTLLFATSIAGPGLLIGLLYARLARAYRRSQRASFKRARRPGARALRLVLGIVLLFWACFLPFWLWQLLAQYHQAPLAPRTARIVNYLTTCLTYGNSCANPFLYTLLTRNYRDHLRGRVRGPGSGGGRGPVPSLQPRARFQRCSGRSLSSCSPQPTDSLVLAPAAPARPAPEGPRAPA
# [2] = target: T1, Urotensin-2 receptor (Homo sapiens); assay: Agonist activity at human U-IIR expressed in HEK293-A cells at 500 nM by Fluo4-AM dye based intracellular calcium mobilization assay relative to control; conditions: filed as agonist, dose nM 500
# [3] = target: T2, Urotensin-2 receptor (Homo sapiens, UniProt Q9UKP6); assay: Displacement of [125I-Tyr9]-U-II from human U-IIR expressed in HEK293-A cells incubated for 30 mins by gamma counting based competition radioligand binding assay; type: cell-based
# T2 sequence (Q9UKP6 whole entry): T1 sequence (whole entry)
# [4] = target: Somatostatin receptor type 1 (Homo sapiens, UniProt P30872); assay: Displacement of [125I-Tyr11]-SS14 from human SSTR1 expressed in HEK293-A cells incubated for 30 mins by gamma counting based competition radioligand binding assay; type: cell-based
# Chain of Somatostatin receptor type 1 (P30872 whole entry): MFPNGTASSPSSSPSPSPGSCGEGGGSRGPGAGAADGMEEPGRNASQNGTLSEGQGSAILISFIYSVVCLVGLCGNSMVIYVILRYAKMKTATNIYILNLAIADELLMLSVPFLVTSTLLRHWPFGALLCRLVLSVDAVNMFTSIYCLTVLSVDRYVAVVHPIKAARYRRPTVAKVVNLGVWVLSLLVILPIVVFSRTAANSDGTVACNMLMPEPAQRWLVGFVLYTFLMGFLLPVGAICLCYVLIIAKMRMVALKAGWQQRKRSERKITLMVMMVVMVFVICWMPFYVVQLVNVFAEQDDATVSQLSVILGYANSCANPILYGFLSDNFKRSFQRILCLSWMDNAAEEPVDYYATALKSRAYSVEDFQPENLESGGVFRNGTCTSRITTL
# Summary of the method: (§1)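 Competition binding on HEK293A cells overexpressing the given human SSTR subtype, seeded overnight. Binding buffer: 50 mM Tris-HCl pH 7.4, 5 mM MgCl2, 1 mM CaCl, 0.5% BSA, protease inhibitors. 100000 cpm [125I-Tyr11]-SS14 (chloramine-T iodinated, HPLC-purified) with varying competitor, 30 min at 37 °C. Cells washed four times in cold buffer, lysed in 1 N NaOH, gamma counted. Mean ± SD, three experiments in duplicate.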
# [5] = Half life in 25% human serum by RP-HPLC analysis; type: ADME, cell-free
# Summary of the method: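 Peptide at 50 μg/mL final in RPMI with 25% (v/v) human serum, pre-equilibrated at 37 °C. Samples taken at set times into 6% TCA, iced 15 min, spun at 18000g. Supernatant run on C18 RP-HPLC, 25–80% acetonitrile gradient over 15 min at 30 °C, absorbance at 214 and 280 nm.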
# [6] = target: Somatostatin receptor type 3 (Homo sapiens, UniProt P32745); assay: Displacement of [125I-Tyr11]-SS14 from human SSTR3 expressed in HEK293-A cells incubated for 30 mins by gamma counting based competition radioligand binding assay; type: cell-based; summary of the method: as §1
# Chain of Somatostatin receptor type 3 (P32745 whole entry): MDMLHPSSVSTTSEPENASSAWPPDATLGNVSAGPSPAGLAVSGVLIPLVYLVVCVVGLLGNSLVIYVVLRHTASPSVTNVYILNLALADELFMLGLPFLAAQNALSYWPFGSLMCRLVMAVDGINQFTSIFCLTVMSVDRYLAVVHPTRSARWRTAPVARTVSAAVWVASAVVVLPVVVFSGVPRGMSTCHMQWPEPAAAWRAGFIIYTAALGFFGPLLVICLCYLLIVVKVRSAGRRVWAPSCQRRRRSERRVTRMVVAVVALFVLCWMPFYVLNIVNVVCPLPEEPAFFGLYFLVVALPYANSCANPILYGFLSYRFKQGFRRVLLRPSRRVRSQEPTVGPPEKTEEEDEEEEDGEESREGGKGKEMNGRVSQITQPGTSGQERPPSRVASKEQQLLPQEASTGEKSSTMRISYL
# [7] = target: Somatostatin receptor type 5 (Homo sapiens, UniProt P35346); assay: Displacement of [125I-Tyr11]-SS14 from human SSTR5 expressed in HEK293-A cells incubated for 30 mins by gamma counting based competition radioligand binding assay; type: cell-based; summary of the method: as §1
# Chain of Somatostatin receptor type 5 (P35346 whole entry): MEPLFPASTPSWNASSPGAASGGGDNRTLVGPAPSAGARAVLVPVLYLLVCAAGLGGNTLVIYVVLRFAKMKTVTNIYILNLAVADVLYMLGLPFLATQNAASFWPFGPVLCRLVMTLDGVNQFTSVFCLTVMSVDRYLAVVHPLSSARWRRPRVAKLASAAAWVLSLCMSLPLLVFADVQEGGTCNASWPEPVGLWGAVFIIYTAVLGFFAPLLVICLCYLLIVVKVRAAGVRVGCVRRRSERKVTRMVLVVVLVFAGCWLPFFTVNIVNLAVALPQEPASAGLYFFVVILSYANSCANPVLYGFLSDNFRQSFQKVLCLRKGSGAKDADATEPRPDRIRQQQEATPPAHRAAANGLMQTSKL
# [8] = target: T2, Urotensin-2 receptor; assay: Agonist activity at human U-IIR expressed in HEK293-A cells by Fluo4-AM dye based intracellular calcium mobilization assay; type: functional, cell-based
# [9] = target: Somatostatin receptor type 2 (Homo sapiens, UniProt P30874); assay: Displacement of [125I-Tyr11]-SS14 from human SSTR2 expressed in HEK293-A cells incubated for 30 mins by gamma counting based competition radioligand binding assay; type: cell-based; summary of the method: as §1
# Chain of Somatostatin receptor type 2 (P30874 whole entry): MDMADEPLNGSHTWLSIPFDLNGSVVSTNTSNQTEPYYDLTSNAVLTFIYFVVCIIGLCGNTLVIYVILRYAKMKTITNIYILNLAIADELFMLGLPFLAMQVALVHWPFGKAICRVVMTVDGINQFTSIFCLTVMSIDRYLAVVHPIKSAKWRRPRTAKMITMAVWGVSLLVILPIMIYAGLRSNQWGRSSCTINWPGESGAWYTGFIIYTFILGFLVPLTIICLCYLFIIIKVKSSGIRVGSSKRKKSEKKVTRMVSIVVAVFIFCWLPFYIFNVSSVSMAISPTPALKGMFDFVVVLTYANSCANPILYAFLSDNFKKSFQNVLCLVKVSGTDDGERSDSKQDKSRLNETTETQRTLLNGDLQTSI
Structure (SMILES),%max [1] [%],%max [2] [%],IC50 [3] [µM],IC50 [4] [µM],half-life [5] [h],IC50 [6] [µM],IC50 [7] [µM],EC50 [8] [µM],IC50 [9] [µM]
CC(=O)N[C@@H](Cc1ccccc1)C(=O)N[C@@H](Cc1c[nH]c2ccccc12)C(=O)N[C@@H](CCCCN)C(=O)N[C@@H](Cc1ccc(O)cc1)C(N)=O (Ac-FWKY-NH2),57,57,–,–,–,–,–,–,–
CC(C)[C@H](NC(=O)[C@@H]1CSSC[C@H](NC(=O)[C@H](CC(=O)O)NC(=O)[C@@H]2CCCN2C(=O)[C@@H](NC(=O)[C@@H](N)CCC(=O)O)[C@@H](C)O)C(=O)N[C@@H](Cc2ccccc2)C(=O)N[C@@H](Cc2c[nH]c3ccccc23)C(=O)N[C@@H](CCCCN)C(=O)N[C@@H](Cc2ccc(O)cc2)C(=O)N1)C(N)=O,–,–,0.002,10.5,3.48,8.64,7.6,0.00146,2.98
